Experimental data reported in PMC3458188 (ACS nano, 2012).

How the values were obtained:
[1] = type: in vivo, athymic nude mice bearing MDA-MB-231 tumors; conditions: IP, Alexa 700-labelled KLAK PA
Outline: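 Female athymic nude mice carried orthotopic MDA-MB-231 mammary tumours. Dialysed Alexa 700-conjugated PA (20 mg/kg, 1.8 mM; 2.5 μg dye) was given ip, ± 27 mg/kg coassembled PEG PA. Plasma was collected by tail bleed or terminal cardiac puncture, spun 10 000 rpm for 10 min, and read on a plate reader. Paraformaldehyde-fixed tissues were imaged as average radiant efficiency; n = 6 per time point.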

[2] = Small angle X-ray scattering; type: physicochemical; conditions: 2 mM; -1 indicative of cylinders, -2 possibly bundling
Outline: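 Synchrotron SAXS used 15 keV X-rays from a double-crystal monochromator and an offset CCD to cover a wide angle range. Samples at 2 mM were held in 1.5 mm quartz capillaries; incident flux was about 10^12 photons/s. Intensity was plotted on a relative scale against q = (4π/λ) sin(θ/2).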

[3] = 1H diffusion ordered spectroscopy; type: physicochemical; conditions: DOSY, D2O, ambient temperature; 5 mM KLAK PA alone or 2.5 mM KLAK PA and 2.5 mM PEG PA
Outline: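 Coassembled by dissolving each PA separately in HFIP, mixing at least 15 min, lyophilizing, redissolving in water and lyophilizing again. 1H DOSY at 600 MHz and ambient temperature in 99.9% D2O, at constant total PA of 5 mM (single PA) or 2.5 mM + 2.5 mM (mixed). 32 points were acquired with a 7 μs 90-degree pulse.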

[4] = Cryogenic and conventional TEM of nanostructures; type: physicochemical; conditions: cryo-TEM
Outline: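 For conventional TEM, samples were drop-cast on carbon-coated copper grids and stained with 2% aqueous uranyl acetate. For cryo-TEM, grids were blotted at 95% humidity and plunged into liquid ethane. Both were imaged at 100 keV.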

[5] = Complete blood count and metabolic profiling 24 h after PA administration; type: in vivo, mice; conditions: 24 h after administration
Outline: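 Blood was drawn from mice 24 h after PA or PBS administration and sent to an external laboratory for complete blood count and metabolic profiling. Groups were compared by two-way ANOVA with Bonferroni post-tests.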

Substance: palmitoyl-A4G3(KLAKLAK)2 [KLAK PA]
- observed plasma half-lives ([1]; plasma fluorescence, mice): on the order of several hours
- tissue localization of fluorescence ([1]; tumor bearing mice, IVIS): predominantly localized to liver and kidney
- SAXS slope in the low-q range [2]: approximately -2
- diffusion coefficient of KLAK PA (peak at 2.83 ppm) [3]: 0.69×10^−10 m^2/s
- fiber diameter [4]: roughly 10 nm
- fiber length [4]: several hundred
- alkaline phosphatase levels ([5]; compared with PBS treated controls): significantly lower
- blood glucose levels ([5]; mice): significantly higher
